Results as given in ChEMBL document CHEMBL1146596, “New lupane derived compounds with pro-apoptotic activity in cancer cells: synthesis and structure-activity relationships” (2003).

System: CCRF-CEM
Test: Cytotoxicity against chemosensitive CEM-T lymphoblastc leukemia cell line.
Format: functional, Homo sapiens
Procedure, shortened: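 Cells were kept in DMEM/RPMI 1640 with 10% fetal calf serum, 2 mM glutamine and antibiotics. They were seeded at 2500–30 000 cells/well according to growth characteristics and preincubated 24 h at 37 °C, 5% CO2. Four-fold compound dilutions were tested in duplicate for 72 h. MTT was then added for 1–4 h, the formazan was dissolved in 10% SDS (pH 5.5) overnight, and OD was read at 540 nm. Survival was taken relative to mean control, and TCS50 was derived from dose–response curves.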

Structure (SMILES)	TCS50
CC(=O)OCOC(=O)[C@@]12CC[C@]3(C)[C@H](CC[C@@H]4[C@@]5(C)CC[C@H](OC(C)=O)C(C)(C)[C@@H]5CC[C@]43C)C1=C(C(C)C)C(=O)C2=O	3 µM
COC(=O)[C@@]1(CC(=O)C(=O)C(C)C)CC[C@]2(C)[C@H](CC[C@@H]3[C@@]4(C)CC[C@H](OC(C)=O)C(C)(C)[C@@H]4CC[C@]32C)C1=O	107 µM
COC(=O)C[C@]1(C(=O)OCOC(=O)C(C)(C)C)CC[C@]2(C)[C@H](CC[C@@H]3[C@@]4(C)CC[C@H](OC(C)=O)C(C)(C)[C@@H]4CC[C@]32C)C1=O	99 µM
CC(=O)OC[C@]12C=CC(C(C)C)=C1[C@H]1CC[C@@H]3[C@@]4(C)CC[C@H](OC(C)=O)C(C)(C)[C@@H]4CC[C@@]3(C)[C@]1(C)CC2	>250 µM
COC(=O)C[C@]1(COC(C)=O)CC[C@]2(C)[C@H](CC[C@@H]3[C@@]4(C)CC[C@H](OC(C)=O)C(C)(C)[C@@H]4CC[C@]32C)C1=O	>250 µM
CC(=O)O[C@H]1CC[C@]2(C)[C@H]3CC[C@@H]4C(=O)[C@]5(CC[C@@]4(C)[C@]3(C)CC[C@H]2C1(C)C)COC(=O)C5	>250 µM
CC(=O)O[C@H]1CC[C@]2(C)[C@H]3CC[C@H](C(=O)O)[C@@](C)(CCC(=O)O)[C@]3(C)CC[C@H]2C1(C)C	>250 µM
COC(=O)C[C@]1(C(=O)OC)CC[C@]2(C)[C@H](CC[C@@H]3[C@@]4(C)CC[C@H](OC(C)=O)C(C)(C)[C@@H]4CC[C@]32C)C1=O	>250 µM
CC(=O)OC[C@@]12CC[C@]3(C)[C@H](CC[C@@H]4[C@@]5(C)CC[C@H](OC(C)=O)C(C)(C)[C@@H]5CC[C@]43C)C1=C(C(C)C)C(=O)OC2=O	>250 µM
CC(=O)OCOC(=O)[C@@]12CC[C@]3(C)[C@H](CC[C@@H]4[C@@]5(C)CC[C@H](OC(C)=O)C(C)(C)[C@@H]5CC[C@]43C)C1=C(C(C)C)C(=O)C2	>250 µM
C=C1CC[C@]2(C)[C@H](CC[C@@H]3[C@@]4(C)CC[C@H](OC(C)=O)C(C)(C)[C@@H]4CC[C@]32C)C1=O	>250 µM
COC(=O)C[C@]1(C(=O)OCOC(C)=O)CC[C@]2(C)[C@H](CC[C@@H]3[C@@]4(C)CC[C@H](OC(C)=O)C(C)(C)[C@@H]4CC[C@]32C)C1=O	94 µM
CC(=O)OCOC(=O)[C@@]1(CC(=O)C(=O)C(C)C)CC[C@]2(C)[C@H](CC[C@@H]3[C@@]4(C)CC[C@H](OC(C)=O)C(C)(C)[C@@H]4CC[C@]32C)C1=O	18 µM
CC(=O)OC[C@@]12CC[C@]3(C)[C@H](CC[C@@H]4[C@@]5(C)CC[C@H](OC(C)=O)C(C)(C)[C@@H]5CC[C@]43C)C1=C(C(C)C)C(=O)C2	14 µM
CC(=O)O[C@H]1CC[C@]2(C)[C@H]3CC[C@H](C(=O)OCOC(=O)C(C)(C)C)[C@@](C)(CCC(=O)OCOC(=O)C(C)(C)C)[C@]3(C)CC[C@H]2C1(C)C	>250 µM
COC(=O)[C@@]12CC[C@]3(C)[C@H](CC[C@@H]4[C@@]5(C)CC[C@H](OC(C)=O)C(C)(C)[C@@H]5CC[C@]43C)C1=C(C(C)C)C(=O)OC2=O	127 µM
CC(=O)OC[C@@]1(CC(=O)C(=O)C(C)C)CC[C@]2(C)[C@H](CC[C@@H]3[C@@]4(C)CC[C@H](OC(C)=O)C(C)(C)[C@@H]4CC[C@]32C)C1=O	>250 µM

Structure (SMILES)	TCS50
CC(=O)O[C@H]1CC[C@]2(C)[C@H]3CC[C@@H]4C5=C(C(C)C)C(=O)C(=O)[C@]5(C(=O)OCOC(=O)C(C)(C)C)CC[C@@]4(C)[C@]3(C)CC[C@H]2C1(C)C	105.4 µM
CC(=O)O[C@H]1CC[C@]2(C)[C@H]3CC[C@@H]4C5=C(C(C)C)C(=O)C[C@]5(CO)CC[C@@]4(C)[C@]3(C)CC[C@H]2C1(C)C	232 µM
CC(=O)OC[C@@]12CC[C@]3(C)[C@H](CC[C@@H]4[C@@]5(C)CC[C@H](OC(C)=O)C(C)(C)[C@@H]5CC[C@]43C)C1=C(C(C)C)C(=O)C2=O	66 µM
CC(=O)OCOC(=O)[C@]1(COC(C)=O)CC[C@]2(C)[C@H](CC[C@@H]3[C@@]4(C)CC[C@H](OC(C)=O)C(C)(C)[C@@H]4CC[C@]32C)C1=O	86 µM
COC(=O)C[C@@H]1CC[C@]2(C)[C@H](CC[C@@H]3[C@@]4(C)CC[C@H](OC(C)=O)C(C)(C)[C@@H]4CC[C@]32C)C1=O	106 µM
CC(=O)O[C@H]1CC[C@]2(C)[C@H]3CC[C@@H]4C(=O)CCC[C@@]4(C)[C@]3(C)CC[C@H]2C1(C)C	>250 µM
CC(=O)OC[C@@]1(CC(=O)O)CC[C@]2(C)[C@H](CC[C@@H]3[C@@]4(C)CC[C@H](OC(C)=O)C(C)(C)[C@@H]4CC[C@]32C)C1=O	5 µM
CC(=O)OC[C@@]1(C(=O)C(=O)C(=O)C(C)C)CC[C@]2(C)[C@H](CC[C@@H]3[C@@]4(C)CC[C@H](OC(C)=O)C(C)(C)[C@@H]4CC[C@]32C)C1=O	71 µM
COC(=O)CC[C@]1(C)[C@@H](C(=O)OC)CC[C@@H]2[C@@]3(C)CC[C@H](OC(C)=O)C(C)(C)[C@@H]3CC[C@]21C	>250 µM
CC(=O)O[C@H]1CC[C@]2(C)[C@H]3CC[C@@H]4C(=O)[C@@](CC(=O)C(=O)C(C)C)(C(=O)OCOC(=O)C(C)(C)C)CC[C@@]4(C)[C@]3(C)CC[C@H]2C1(C)C	>250 µM
COC(=O)[C@@]1(CC(=O)O)CC[C@]2(C)[C@H](CC[C@@H]3[C@@]4(C)CC[C@H](OC(C)=O)C(C)(C)[C@@H]4CC[C@]32C)C1=O	110 µM
CC(=O)O[C@H]1CC[C@]2(C)[C@H]3CC[C@@H]4C5=C(C(C)C)C(=O)C[C@]5(C(=O)O)CC[C@@]4(C)[C@]3(C)CC[C@H]2C1(C)C	>250 µM
CCOC[C@@H]1CC[C@]2(C)[C@H](CC[C@@H]3[C@@]4(C)CC[C@H](OC(C)=O)C(C)(C)[C@@H]4CC[C@]32C)C1=O	50 µM
COC(=O)[C@@]12CC[C@]3(C)[C@H](CC[C@@H]4[C@@]5(C)CC[C@H](OC(C)=O)C(C)(C)[C@@H]5CC[C@]43C)C1=C(C(C)C)C(=O)C2	20.4 µM
COC(=O)[C@]1(COC(C)=O)CC[C@]2(C)[C@H](CC[C@@H]3[C@@]4(C)CC[C@H](OC(C)=O)C(C)(C)[C@@H]4CC[C@]32C)C1=O	120 µM
CC(=O)O[C@H]1CC[C@]2(C)[C@H]3CC[C@@H]4C5=C(C(C)C)C(=O)C[C@]5(C(=O)OCOC(=O)C(C)(C)C)CC[C@@]4(C)[C@]3(C)CC[C@H]2C1(C)C	62.7 µM
